Results on two compounds are retold here after ChEMBL document CHEMBL3091288, “Fluorine Scanning by Nonselective Fluorination: Enhancing Raf/MEK Inhibition while Keeping Physicochemical Properties” (ACS Med Chem Lett, 2013).

Series [1] in a line: Clearance in rat at 5 mg/kg, iv and 10 mg/kg, po by LC-MS/MS analysis. The settings on record: in vivo. The format is ADME, organism-based. In short, it runs like this: (§1)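 Sodium salt dosed intravenously and orally in mouse (10/20 mg/kg), rat (5.0/10 mg/kg) and monkey (2.5/5.0 mg/kg iv/po), vehicle 5% DMSO/5% Cremophor EL/15% PEG400/15% HPCD/60% water. AUC_inf from oral dosing, t1/2 from iv dosing, clearance and oral bioavailability from paired iv/po data.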

In series [2] the test system is HCT-116. Nature of the series: Antitumor activity against human HCT116 cells xenografted in BALB-nu/nu mouse assessed as tumor growth inhibition at 30 mg/kg, po qd for 11 days measured twice per week relative to control. Type of series: functional. The settings on record: HCT-116, 264 h, read-out: TGI. The procedure, abridged:
(§2)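 HCT116 cells implanted subcutaneously in right flank of BALB-nu/nu mice; tumours allowed to establish before dosing. Sodium salt given orally once daily for 11 days (day 0 to day 10). Tumour size measured twice weekly; mean SD, n = 4.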
(In general: Xenograft models place foreign cells or tissue in a host animal.)

Series [3] can be described thus: Oral bioavailability in cynomolgus monkey at 5 mg/kg by LC-MS/MS analysis. The format is ADME, organism-based, Macaca fascicularis. As to conditions: in vivo. In short, it runs like this:
as §1

The subject of a further series is Mus musculus. Description: Toxicity in BALB nu/nu mouse xenografted with human HCT116 cells assessed as body weight change at 0.3 mg/kg to 30 mg/kg, po qd for 11 days measured twice per week. The format is organism-based, HCT-116. As to conditions: in vivo, 264 h.
In series [4] the test system is HCT-116. Description: Antitumor activity against human HCT116 cells xenografted in BALB-nu/nu mouse administered orally qd for 11 days. The format is functional. As to conditions: HCT-116, po, 264 h. The procedure, abridged:
as §2

Series [5] in a line: Half life in rat at 5 mg/kg, iv by LC-MS/MS analysis. Type of series: ADME, organism-based. Also noted: dose 5 mg/kg, route intravenous. The settings on record: in vivo. The procedure, abridged:
as §1

Series [6] can be described thus: AUC (infinity) in rat at 10 mg/kg, po by LC-MS/MS analysis. The format is ADME, organism-based. Also noted: time infinity, dose 10 mg/kg, route oral. As to conditions: plasma. The procedure, abridged: as §1
Series [7] is described as follows: Half life in BALB-nu/nu mouse at 10 mg/kg, iv by LC-MS/MS analysis. Type of series: ADME, organism-based. Also noted: dose 10 mg/kg, route intravenous. The settings on record: in vivo. The procedure, abridged:
as §1

A short description of series [8]: Oral bioavailability in BALB-nu/nu mouse at 20 mg/kg by LC-MS/MS analysis. Type of series: ADME, organism-based. As to conditions: in vivo. In short, it runs like this: as §1
Series [9] is described as follows: Half life in cynomolgus monkey at 2.5 mg/kg, iv by LC-MS/MS analysis. The settings on record: in vivo.
Series [10] is described as follows: Clearance in BALB-nu/nu mouse at 10 mg/kg, iv and 20 mg/kg, po by LC-MS/MS analysis. The format is ADME, organism-based. As to conditions: in vivo. The procedure, abridged:
as §1

Series [11] in a line: Clearance in cynomolgus monkey at 2.5 mg/kg, iv and 5 mg/kg, po by LC-MS/MS analysis. Type of series: ADME, organism-based, Macaca fascicularis. The settings on record: in vivo. In short, it runs like this:
as §1

Series [12] in a line: Oral bioavailability in rat at 10 mg/kg by LC-MS/MS analysis. Type of series: ADME, organism-based. The settings on record: in vivo. The procedure, abridged: as §1
A short description of series [13]: AUC (infinity) in cynomolgus monkey at 5 mg/kg, po by LC-MS/MS analysis. The format is ADME, organism-based, Macaca fascicularis. Also noted: dose 5 mg/kg, route oral, time infinity. The settings on record: plasma. In short, it runs like this:
as §1

The nature of series [14]: AUC (infinity) in BALB-nu/nu mouse at 20 mg/kg, po by LC-MS/MS analysis. Further details: time infinity, dose 20 mg/kg, route oral. As to conditions: plasma. The format is ADME, organism-based. In short, it runs like this: as §1
Series [15] in a line: Oral bioavailability in mouse. Type of series: ADME, organism-based. As to conditions: in vivo. The procedure, abridged: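 Mice received the sodium salt at 10 mg/kg iv and 20 mg/kg po, in a vehicle of 5% DMSO/5% Cremophor EL/15% PEG400/15% HPCD/60% water. Bioavailability was derived from the iv and po exposure.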
Series [16] in a line: Solubility of the compound in fasted state simulated intestinal fluid measured after overnight incubation by UV-HPLC analysis. Type of series: ADME.
Series [17] addresses RAF proto-oncogene serine/threonine-protein kinase (Homo sapiens, UniProt P04049). Nature of the series: Inhibition of C-Raf (unknown origin) assessed as phosphorylation of MEK1 after 45 mins by TR-FRET assay. In general terms: Time-resolved FRET reads energy transfer from a long-lived donor to a nearby acceptor.
The target in series [18] is Dual specificity mitogen-activated protein kinase kinase 1 (Homo sapiens, UniProt Q02750). Nature of the series: Inhibition of MEK1 (unknown origin) assessed as phosphorylation of Erk2 preincubated for 30 mins followed by FAM-Erktide addition measured after 60 mins by IMAP fluorescence polarization assay.
Chain of Dual specificity mitogen-activated protein kinase kinase 1 (Q02750 whole entry): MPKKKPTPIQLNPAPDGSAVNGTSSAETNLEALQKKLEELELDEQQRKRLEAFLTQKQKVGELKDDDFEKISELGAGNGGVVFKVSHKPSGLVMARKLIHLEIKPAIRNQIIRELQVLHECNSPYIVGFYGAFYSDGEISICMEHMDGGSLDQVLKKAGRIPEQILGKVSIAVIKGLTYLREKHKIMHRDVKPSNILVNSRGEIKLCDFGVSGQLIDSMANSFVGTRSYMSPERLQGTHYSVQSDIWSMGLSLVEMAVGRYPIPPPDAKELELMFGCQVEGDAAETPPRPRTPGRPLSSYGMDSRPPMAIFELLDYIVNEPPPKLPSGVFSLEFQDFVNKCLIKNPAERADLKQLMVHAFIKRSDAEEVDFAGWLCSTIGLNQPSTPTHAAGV
Series [19] is described as follows: Permeability of the compound at pH 6.5 by PAMPA. Type of series: ADME. The settings on record: read-out: permeability. In general terms: PAMPA measures passive passage across an artificial lipid membrane.
Another series relates to Liver microsome. Description: Clearance in human liver microsomes at 5 uM by LC-MS/MS analysis. Type of series: ADME.
Series [20] deals with HCT-116. Description: Antiproliferative activity against human HCT116 cells assessed as cell viability after 96 hrs by cell counting kit-8 assay. Type of series: functional, cell-based. The settings on record: HCT-116, 96 h.

The structures appear in SMILES notation. ≈ marks a conversion by molar mass, not a printed value.

Chain of RAF proto-oncogene serine/threonine-protein kinase (P04049 whole entry): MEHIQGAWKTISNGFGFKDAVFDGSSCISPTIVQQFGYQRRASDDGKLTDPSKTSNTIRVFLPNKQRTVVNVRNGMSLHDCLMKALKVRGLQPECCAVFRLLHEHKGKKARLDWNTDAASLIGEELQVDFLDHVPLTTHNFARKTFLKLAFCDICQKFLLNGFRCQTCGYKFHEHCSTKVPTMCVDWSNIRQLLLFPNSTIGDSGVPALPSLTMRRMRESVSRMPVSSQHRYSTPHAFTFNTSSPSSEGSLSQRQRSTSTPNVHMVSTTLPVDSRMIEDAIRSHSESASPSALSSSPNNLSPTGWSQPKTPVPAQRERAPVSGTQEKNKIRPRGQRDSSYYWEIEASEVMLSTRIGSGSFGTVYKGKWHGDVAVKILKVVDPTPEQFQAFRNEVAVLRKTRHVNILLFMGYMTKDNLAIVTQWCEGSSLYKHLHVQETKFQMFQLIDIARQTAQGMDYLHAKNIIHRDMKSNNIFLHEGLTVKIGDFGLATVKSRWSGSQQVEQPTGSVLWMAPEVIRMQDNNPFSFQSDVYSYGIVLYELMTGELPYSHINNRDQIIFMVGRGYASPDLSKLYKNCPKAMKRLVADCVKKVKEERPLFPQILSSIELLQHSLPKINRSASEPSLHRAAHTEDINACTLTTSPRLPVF

Regarding `CNS(=O)(=O)[N-]c1cccc(Cc2c(C)c3ccc(Oc4ncccn4)cc3oc2=O)c1F.[Na+]`, the clearance stood at 6.6 mL/min/kg in [1], 6.8 mL/min/kg in series [10] and 0.9 mL/min/kg in series [11]. Moreover, the inhibition in vivo at 30 mg/kg with HCT-116 [2] came out at 119%. The bioavailability (commonly dose-corrected exposure relative to a reference, in per cent) in [3] was found to be 59%; in series [8] it was 75%; in series [12], 84%. Also, the Activity result in the series with Mus musculus is “Non-toxic”. In addition, in the series on HCT-116 [4], the ED50 (commonly the midpoint of the dose-response relation) worked out at 1.4 mg/kg. Besides, the half-life – broadly, the time in which the quantity being followed falls by half – was determined as 1.3 h in series [5], 4.8 h in [7] and 2.9 h in series [9]. Besides, the AUC(0-inf) (in general, total exposure, with the tail of the curve extrapolated) in [6] worked out at 43 µM·h; in series [13] it was 108 µM·h; in series [14], 75 µM·h.

In series [15], `Cc1c(Cc2cccc(NS(N)(=O)=O)c2)c(=O)oc2cc(OC(=O)N(C)C)ccc12` displayed a bioavailability of 62%. Further, in series [16], the solubility (as a rule, the dissolved amount per volume that the medium holds) was 32 µg/mL (≈ 74.2 µM). For the same compound, the IC50 – broadly, the concentration that gives 50% inhibition – worked out at 0.53 µM in [17], 0.23 µM in series [18] and 0.095 µM in the series with HCT-116 [20]. Besides, the Papp in series [19] is 6 ×10⁻⁶ cm/s. In the series with Liver microsome, this compound displayed a CLH of 6 µL/min/mg.
